Experimental data published in ChEMBL document CHEMBL1121573, “2-(Aminomethyl)phenols, a new class of saluretic agents. 1. Effects of nuclear substitution” (J Med Chem, 1980).

System: Canis familiaris
Assay: Compound administered intravenously at a dose of 5 mg/kg was evaluated for salidiuretic activity measured as sodium ion excretion in Dog; Value ranges from 600-799
Format: ADME, organism-based, Canis lupus familiaris, Urine
Design: dose 5 mg/kg, route intravenous; unit not given beside the values
Details: in vivo, iv
Outline: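 Conditioned female mongrel dogs, postabsorptive, water-loaded (500 mL po) 1 h before sodium pentobarbital anesthesia (30 mg/kg iv). Bladder catheter; creatinine 4 g sc; phosphate–mannitol buffer pH 7.4 infused (3.0 mL/min) throughout. […] Urine Na+ measured; response scored 0–6.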

SMILES	Diuretic activity
CSc1cc(C(C)(C)C)cc(CN)c1O.Cl	600
C=CCc1cc(CN)c(O)c(OC)c1.Cl	600

System: not listed separately
Assay: Compound administered orally at a dose of 5 mg/kg was evaluated for salidiuretic activity measured as sodium ion excretion in Rat
Format: organism-based
Design: dose 5 mg/kg
Details: Urine
Outline: (§1)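 Female Charles-River rats (150–170 g), overnight on sugar diet with water ad libitum. Compound dissolved in DMF, diluted with water containing Tween 80 (final 4% DMF), given po in 5.0 mL; concurrent vehicle placebo. Three rats per metabolism cage; 0–5 h urine analysed for Na+, K+, Cl-. Values: mequiv × 100 per cage, geometric means of three cages per dose; scored 0–6 by Na+.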

SMILES	Diuretic activity
CSc1cc(C(C)(C)C)cc(CN)c1O.Cl	2.6
C=CCc1cc(CN)c(O)c(OC)c1.Cl	0.5

System: Rattus norvegicus
Assay: Evaluated for salidiuretic activity measured as sodium ion excretion in Rat, administered orally at a dose of 50 mg/kg
Format: functional, Urine
Design: unit not given beside the values
Details: route oral
Outline: as §1

SMILES	Diuretic activity
CSc1cc(C(C)(C)C)cc(CN)c1O.Cl	3.6
C=CCc1cc(CN)c(O)c(OC)c1.Cl	2.4

System: Rattus norvegicus
Assay: Compound administered orally at a dose of 81 mg/kg was evaluated for salidiuretic activity measured as sodium ion excretion in Rat
Format: ADME, organism-based, Urine
Design: dose 81 mg/kg, route oral; unit not given beside the values
Details: in vivo, po
Outline: as §1

SMILES	Diuretic activity
C=CCc1cc(CN)c(O)c(OC)c1.Cl	2.9

System: Rattus norvegicus
Assay: Compound administered orally at a dose of 1 mg/kg was evaluated for salidiuretic activity measured as sodium ion excretion in Rat
Details: in vivo, po

SMILES	Diuretic activity
CSc1cc(C(C)(C)C)cc(CN)c1O.Cl	0.7

System: not listed separately
Assay: Evaluated for salidiuretic activity measured as sodium ion excretion in Rat, administered orally at a dose of 16.5 mg/kg
Format: organism-based
Design: dose 16.5 mg/kg
Details: Urine
Outline: as §1

SMILES	Diuretic activity
CSc1cc(C(C)(C)C)cc(CN)c1O.Cl	3.3
C=CCc1cc(CN)c(O)c(OC)c1.Cl	1.4
